Calls of active or inactive are those of the source. No cut-off for these calls is given here.

What is called EC50 is the concentration that produces a half-maximal response. Low values mean an effect from little substance, high ones a need for much substance.

What all share (format): functional, cell-based
Experiment [1] deals with Melanocortin receptor 3 (Mus musculus) (UniProt P33033). Put plainly: Agonist activity at mouse melanocortin 3 receptor expressed in HEK293 cells at 100 uM after 48 hrs by cAMP based beta-galactosidase reporter gene assay. Summed up:
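HEK-293 cells stably expressing mouse MC3R were CRE/β-galactosidase reporter transfected and stimulated 48 h later for 6 h in IBMX/BSA DMEM. Peptide concentrations reached 100 µM. ONPG read at OD405, normalized to protein and forskolin.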
(In general: In a reporter assay the amount or activity of a reporter protein is the signal.)

The target of the next experiment is Melanocortin receptor 4 (Mus musculus, UniProt P56450). The experiment can be described thus: Agonist activity at mouse melanocortin 4 receptor expressed in HEK293 cells after 48 hrs by cAMP based beta-galactosidase reporter gene assay.
Chain of Melanocortin receptor 4 (P56450 whole entry): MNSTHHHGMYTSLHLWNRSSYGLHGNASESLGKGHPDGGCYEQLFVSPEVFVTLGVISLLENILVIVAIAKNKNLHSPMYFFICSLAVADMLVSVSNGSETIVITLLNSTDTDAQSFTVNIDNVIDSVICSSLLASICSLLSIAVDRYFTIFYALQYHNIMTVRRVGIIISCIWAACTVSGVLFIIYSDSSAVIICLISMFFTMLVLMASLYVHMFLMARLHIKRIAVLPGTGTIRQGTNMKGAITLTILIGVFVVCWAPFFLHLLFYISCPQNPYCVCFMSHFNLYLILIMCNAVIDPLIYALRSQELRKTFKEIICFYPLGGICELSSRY
In a further experiment the target is Melanocortin receptor 3 (Mus musculus, UniProt P33033). Put plainly: Agonist activity at mouse melanocortin 3 receptor expressed in HEK293 cells after 48 hrs by cAMP based beta-galactosidase reporter gene assay.
Chain of Melanocortin receptor 3 (P33033 whole entry): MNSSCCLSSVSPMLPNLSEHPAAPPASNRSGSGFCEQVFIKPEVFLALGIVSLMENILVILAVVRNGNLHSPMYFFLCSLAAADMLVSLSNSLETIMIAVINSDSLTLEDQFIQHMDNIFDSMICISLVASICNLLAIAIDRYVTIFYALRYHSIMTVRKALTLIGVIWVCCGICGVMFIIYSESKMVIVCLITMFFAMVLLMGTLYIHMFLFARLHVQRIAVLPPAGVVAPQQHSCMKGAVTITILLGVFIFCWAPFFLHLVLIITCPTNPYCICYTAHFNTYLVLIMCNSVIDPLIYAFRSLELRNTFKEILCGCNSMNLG
In a further experiment the target is Melanocortin receptor 5 (Mus musculus, UniProt P41149). The experiment can be described thus: Agonist activity at mouse melanocortin 5 receptor expressed in HEK293 cells after 48 hrs by cAMP based beta-galactosidase reporter gene assay.
Chain of Melanocortin receptor 5 (P41149 whole entry): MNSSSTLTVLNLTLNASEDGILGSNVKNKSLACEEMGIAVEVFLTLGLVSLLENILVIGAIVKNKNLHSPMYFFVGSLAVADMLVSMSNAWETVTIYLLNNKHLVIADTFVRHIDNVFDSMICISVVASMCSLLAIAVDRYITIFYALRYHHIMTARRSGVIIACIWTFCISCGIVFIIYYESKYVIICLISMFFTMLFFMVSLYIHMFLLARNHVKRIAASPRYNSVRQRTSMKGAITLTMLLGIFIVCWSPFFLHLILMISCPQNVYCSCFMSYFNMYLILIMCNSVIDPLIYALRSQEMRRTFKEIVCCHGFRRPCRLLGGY
Experiment [2] addresses Melanocyte-stimulating hormone receptor (Mus musculus, UniProt Q01727). Put plainly: Agonist activity at mouse melanocortin 1 receptor expressed in HEK293 cells after 48 hrs by cAMP based beta-galactosidase reporter gene assay.

Chain of Melanocyte-stimulating hormone receptor (Q01727 whole entry): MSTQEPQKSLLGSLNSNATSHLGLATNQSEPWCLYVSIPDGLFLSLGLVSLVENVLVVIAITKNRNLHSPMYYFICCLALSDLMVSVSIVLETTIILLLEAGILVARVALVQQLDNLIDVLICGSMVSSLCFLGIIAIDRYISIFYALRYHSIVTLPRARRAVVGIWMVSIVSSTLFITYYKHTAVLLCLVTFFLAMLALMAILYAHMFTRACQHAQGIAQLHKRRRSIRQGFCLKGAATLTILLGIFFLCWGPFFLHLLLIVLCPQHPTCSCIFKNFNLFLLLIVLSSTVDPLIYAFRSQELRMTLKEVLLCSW
Chain of Melanocortin receptor 3 (Mus musculus) (P33033 whole entry): as the sequence (P33033 whole entry) above

With `C[C@@H]1NC(=O)[C@H](CC(N)=O)NC(=O)[C@H](Cc2c[nH]c3ccccc23)NC(=O)[C@H](CCCNC(=N)N)N2C[C@@H](Cc3ccccc3)NC(=O)[C@H](CSCC2=O)NC(=O)[C@H](Cc2cnc[nH]2)NC(=O)[C@@H](NC(=O)[C@@H](N)Cc2ccc(O)cc2)CSSC[C@@H](C(=O)N[C@@H](Cc2ccc(O)cc2)C(N)=O)NC(=O)[C@H](Cc2ccccc2)NC1=O`, the result in experiment [1] was inactive.

Compound `C[C@@H]1NC(=O)[C@H](CC(N)=O)NC(=O)[C@H](Cc2c[nH]c3ccccc23)NC(=O)[C@H](CCCNC(=N)N)N2C[C@@H](Cc3ccccc3)NC(=O)[C@@H](CSCC2=O)NC(=O)[C@H](Cc2cnc[nH]2)NC(=O)[C@@H](NC(=O)[C@@H](N)Cc2ccc(O)cc2)CSSC[C@@H](C(=O)N[C@@H](Cc2ccc(O)cc2)C(N)=O)NC(=O)[C@H](Cc2ccccc2)NC1=O` showed an EC50 at Melanocortin receptor 4 of 3.21 µM.

Turning to `C[C@@H]1NC(=O)[C@H](CC(N)=O)NC(=O)[C@H](Cc2c[nH]c3ccccc23)N2C[C@H](CCCN=C(N)N)NC(=O)[C@H](CSCC2=O)NC(=O)[C@@H](Cc2ccccc2)NC(=O)[C@H](Cc2cnc[nH]2)NC(=O)[C@@H](NC(=O)[C@@H](N)Cc2ccc(O)cc2)CSSC[C@@H](C(=O)N[C@@H](Cc2ccc(O)cc2)C(N)=O)NC(=O)[C@H](Cc2ccccc2)NC1=O`, the 50% effective concentration (EC50) at Melanocortin receptor 3 is 0.495 µM; on Melanocortin receptor 5 it was 0.072 µM; in experiment [2], 0.033 µM; on Melanocortin receptor 4 it was 0.085 µM.

As for `CC(=O)N[C@@H](Cc1cnc[nH]1)C(=O)N[C@H](Cc1ccccc1)C(=O)N[C@@H]1CSCC(=O)N([C@@H](Cc2c[nH]c3ccccc23)C(N)=O)C[C@H](CCCN=C(N)N)NC1=O`, the concentration for a half-maximal effect (EC50) on Melanocortin receptor 3 came to 7.6 µM; at Melanocortin receptor 5, 0.335 µM; in experiment [2], 0.164 µM; on Melanocortin receptor 4, 0.65 µM.

For `C[C@@H]1NC(=O)[C@H](CC(N)=O)NC(=O)[C@H](Cc2c[nH]c3ccccc23)NC(=O)[C@H](CCCNC(=N)N)NC(=O)[C@@H](Cc2ccccc2)N2C[C@H](Cc3cnc[nH]3)NC(=O)[C@@H](CSCC2=O)NC(=O)[C@@H](NC(=O)[C@@H](N)Cc2ccc(O)cc2)CSSC[C@@H](C(=O)N[C@@H](Cc2ccc(O)cc2)C(N)=O)NC(=O)[C@H](Cc2ccccc2)NC1=O`, in experiment [1], the outcome was inactive.

Consider `C[C@@H]1NC(=O)[C@H](CC(N)=O)NC(=O)[C@H](Cc2c[nH]c3ccccc23)NC(=O)[C@H](CCCN=C(N)N)NC(=O)[C@@H](Cc2ccccc2)NC(=O)[C@H](Cc2cnc[nH]2)NC(=O)[C@@H](NC(=O)[C@@H](N)Cc2ccc(O)cc2)CSSC[C@@H](C(=O)N[C@@H](Cc2ccc(O)cc2)C(N)=O)NC(=O)[C@H](Cc2ccccc2)NC1=O`, for which the EC50 at Melanocortin receptor 3 stood at 0.002 µM; at Melanocortin receptor 5, 0.0023 µM; in experiment [2], 0.00035 µM; on Melanocortin receptor 4 it was 0.00027 µM.

Source of the values: ChEMBL document CHEMBL1687907, “Incorporation of a bioactive reverse-turn heterocycle into a peptide template using solid-phase synthesis to probe melanocortin receptor selectivity and ligand conformations by 2D 1H NMR” (J Med Chem, 2011).
